High-throughput results deposited in PubChem BioAssay by Broad Institute.
Most compounds without a hit are left out; they make up all but 3.5% or so of the library.
HIV Env fusion = blocks HIV Env-driven cell-cell fusion. HeLa-JRFL Env/CEM21 cell fusion, luciferase. inhibition, % at 12.3 µM. 360,000 compounds, 1.1% hits. AID 651610;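 active = mean replicate inhibition score of at least 50 and every replicate individually at or above 50; inconclusive = only one of the two criteria met; inactive = mean below 50 and not all replicates reaching 50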;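 note: 0% = plate neutral controls and 100% = maraviroc near 300 nM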
PglD inh = PglD (C. jejuni) enzyme inhibition; AID 602405; 360,000 compounds, 0.098% hits; inhibition, % at 12.5 µM; purified PglD enzyme, DTNB colorimetric CoA detection; in the data active = inhibition above about 16%, passing the limit was not always enough; inconclusive = no clear call, values can overlap the other calls
DENV2 CPE = inhibitors of DENV2 cytopathic effect; DENV2-infected cells, cytopathic effect rescue, plate reader; CPE inhibition, % at 9.99 µM; 350,000 compounds, 1.7% hits; AID 651640; in the data active = CPE inhibition above about 20%, passing the limit was not always enough; inconclusive = no clear call, values can overlap the other calls; tested in BHK-21 cells;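 note: 0% = median of neutral control wells and 100% = median of positive control wells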
Ecoli rRNA inh = selective bacterial rRNA inhibition in E. coli; E. coli WT GFP vs humanized-ribosome RFP mutants, fluorescence, 24 h; hits give low values; DMSO median 0, no signal -100; GFP signal change (wild-type ribosome), % (no concentration beside the values); 350,000 compounds, 1.6% hits; AID 720706;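 active = significant combined selectivity score with lowered wild-type GFP, culture density cut under 30%, mutant RFP and density less affected; inactive = any of these conditions unmet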
FN deposit inh = fibronectin deposition inhibition | AH1F fibroblasts, Alexa488-fibronectin deposition fluorescence, overnight | inhibition, % at 12.6 µM | 350,000 compounds, 0.086% hits | AID 743247;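 active = mean inhibition across replicates of 30% or more, regardless of how many single replicates reach that level; inconclusive = mean under 30% yet at least half of replicates reach 30%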;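 note: positive control wells lacked labelled fibronectin entirely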
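Schedule: 1 h cell adhesion before compound, then overnight fibronectin incubation; test system: AH1F fibroblast monolayer depositing Alexa488-labelled fibronectin into matrix; quantity: 10000 AH1F cells per well; probe or stimulus: fluorescent fibronectin at 24 nM final; signal: fluorescence, ex 485 nm, em 525 nm; evaluation: percent inhibition as loss of matrix-bound fibronectin fluorescence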
PGC1a acetyl inh = lowers PGC1a acetylation signal in U2OS cells. 350,000 compounds, 0.17% hits. inhibition, % at 15.6 µM. AID 651687. AlphaScreen anti-acetyl-lysine; with virally co-expressed GCN5 acetyltransferase;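 active = every replicate shows inhibition of at least 40%; inconclusive = mean inhibition at least 40% but some replicate below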;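 note: 0% = neutral control wells and 100% = positive control wells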
* = called active by the depositor; ? = inconclusive; . = not tested or not shown; [ ] = dose if it differs, or a comment.

SMILES | HIV Env fusion | PglD inh | DENV2 CPE | Ecoli rRNA inh | FN deposit inh | PGC1a acetyl inh
C[C@H]1CN([C@@H](C)CO)C(=O)Cc2cc(N(C)C)ccc2O[C@H]1CN(C)Cc1ccc(Oc2ccccc2)cc1 | -21.9[16.7 µM] | 3.2 | -6.1 | -20.3 | . | 1.6
CO[C@H]1CN(C)C(=O)c2ccc(NC(=O)C3CCCC3)cc2OC[C@H](C)N(C)C[C@@H]1C | . | . | 52.1* | -0.3 | -5.2 | .
COc1ccc(C2(C)NC(=O)N(CC(=O)c3cc(C)n(C4CC4)c3C)C2=O)cc1 (stereo not given) | -11.2 | -1.6 | 36.8* | 2.4 | -1.3 | 13.2
CCOC(=O)Cn1c(S(=O)(=O)Cc2ccc(F)cc2)nc(-c2ccccc2)c1-c1ccccc1 | -4.2 | 0.4 | . | . | . | -11.4
CCCc1cc(=O)oc2c(C)c(OS(C)(=O)=O)ccc12 | . | -9.9 | . | . | . | .
COc1ccc(-c2noc(CSc3nnc(Cc4ccccc4)n3-c3cccc(C)c3)n2)cc1OC | . | 1.1 | -6.2 | -26.2* | . | -18.0
Cc1noc(C)c1S(=O)(=O)N(C)C[C@@H]1Oc2ccc(NC(=O)Nc3ccccc3)cc2CC(=O)N([C@@H](C)CO)C[C@H]1C | -8.3[16.7 µM] | . | . | -1.3 | . | -1.5
COc1ccc([N+](=O)[O-])cc1Nc1c2ccccc2nc2ccccc12 | 79.4* | 4.3 | 4.3 | 6.6 | 16.2 | -10.5
Cc1noc(C)c1NC(=O)Nc1ccc2c(c1)C(=O)N([C@H](C)CO)C[C@H](C)[C@H](CN(C)Cc1ccc(C(=O)Nc3ccccc3N)cc1)O2 | . | 0.8 | 22.2* | 1.3 | . | 1.5
Cn1cnc(S(=O)(=O)N[C@H]2CC[C@H](CC(=O)NCC3CCCCC3)O[C@H]2CO)c1 | . | 0.2 | 79.6* | -1.7 | -3.0 | -3.0
CCc1nc2c(OCc3cccc(Cl)c3)cccn2c1N(C)C(=O)c1ccncc1 | 13.7 | -1.1 | 11.5 | 0.9 | 0.4 | .
CN/N=C(\Cc1nc2ccccc2[nH]1)c1ccc([N+](=O)[O-])cc1 | 4.0 | . | 8.3 | -22.2* | -1.3 | .
C[C@H]1CN([C@@H](C)CO)C(=O)Cc2cc(NC(=O)CCCCCC(=O)Nc3ccccc3N)ccc2O[C@@H]1CN(C)Cc1ccc(Oc2ccccc2)cc1 | 20.5[16.7 µM] | 5.6 | -1.3 | -3.3 | . | -5.6
COc1ccccc1-n1c(SCC(=O)O)nc2c(sc(=S)n2-c2ccc(C)c(C)c2)c1=O | -3.3 | -3.6 | 1.0 | -20.8* | 10.2 | .
COc1ccc(NC(=O)N(C)C[C@@H]2Oc3ncc(C#CCC(C)C)cc3C(=O)N([C@H](C)CO)C[C@H]2C)cc1 | 22.6[16.7 µM] | -0.1 | ? | -0.6 | -5.7 | -7.4
CCNC(=O)NC1c2ccccc2CSc2ccccc21 (stereo not given) | 1.7 | 1.4 | -2.0 | 12.3 | -2.9 | 0.4
CCOC(=O)c1ccccc1NS(=O)(=O)c1ccc(OCC)cc1 | 62.8* | 1.3 | . | . | -9.0 | -50.5
Oc1c(Br)cc(Br)cc1CNc1cccc2cccnc12 | 17.5 | 8.5 | 6.6 | -22.5* | 0.2 | -6.8
CCC(=O)N1C[C@@H](C)[C@@H](OC)CN(C)C(=O)c2cc(NC(=O)Nc3cccc(F)c3)ccc2OC[C@H]1C | 4.8[16.7 µM] | 1.5 | -0.4 | -4.4 | 9.4 | -10.7
O=C(CS(=O)(=O)c1ccc(Cl)cc1)N1CCN(c2ccccc2)CC1 | 0.7 | 1.8 | 7.3 | . | -6.0 | 4.1
C[C@H]1CN([C@@H](C)CO)C(=O)c2cc(NC(=O)Nc3ccc4c(c3)OCO4)ccc2O[C@@H]1CN(C)S(=O)(=O)c1ccccc1 | -19.5[16.7 µM] | 2.8 | . | -7.0 | . | -7.2
COc1ccc(S(=O)(=O)Nc2cccc3c2O[C@@H](CN(C)S(=O)(=O)c2ccc(Cl)cc2)[C@@H](C)CN([C@H](C)CO)C3=O)cc1 | -46.6[16.7 µM] | -1.8 | 13.1 | 4.1 | . | -4.2
CCOc1cc(/C=C2\N=C(C)OC2=O)cc(Br)c1OCC(=O)OC | . | . | -0.4 | 9.6 | . | .
Cc1onc(-c2c(Cl)cccc2Cl)c1C(=O)NN1CCCCCC1 | -3.1 | 4.1 | -0.3 | -13.2* | 1.9 | -1.2
CCOc1cccc(-c2nnc3sc(C4CCCCC4)nn23)c1 | 95.6* | . | . | . | 0.5 | 19.2
SMILES | HIV Env fusion | PglD inh | DENV2 CPE | Ecoli rRNA inh | FN deposit inh | PGC1a acetyl inh
CNC[C@@H]1Oc2cc(C#Cc3ccc(OC)cc3)ccc2S(=O)(=O)N([C@H](C)CO)C[C@H]1C | -5.2[16.7 µM] | -2.6 | -8.4 | 5.0 | 3.3 | -24.9
O=C(OCC(=O)N1CCCc2ccccc21)c1cnc(Cl)c(Cl)c1 | -6.1 | . | 6.0 | -6.7 | -1.2 | .
COc1ccc(-c2ccc([C@H]3[C@@H](CO)N4CCCCN(CC5CCOCC5)C[C@@H]34)cc2)cc1 | . | -0.6 | 24.1* | 2.3 | . | 0.0
C[C@H](CO)N1C[C@H](C)[C@H](CN(C)C(=O)Nc2ccc(C(F)(F)F)cc2)OCCCC[C@H](C)Oc2ccc(N(C)C)cc2C1=O | 8.7[16.7 µM] | . | . | 0.9 | . | 8.9
CCC(=O)Nc1ccc2c(c1)OC[C@@H](C)N(C(=O)C1CCC1)C[C@@H](C)[C@H](OC)CN(C)C2=O | . | -0.6 | -3.4 | 1.4 | -2.3 | 8.1
C[C@@H]1CCCCO[C@H](CN(C)Cc2ccc3c(c2)OCO3)[C@H](C)CN([C@@H](C)CO)C(=O)c2cc(NC(=O)Nc3ccc(C(F)(F)F)cc3)ccc2O1 | 15.0[16.7 µM] | -2.1 | -32.1 | -3.1 | -3.3 | -5.9
C(=N\Nc1nc(Nc2ccccc2)nc(N2CCCCC2)n1)/c1ccco1 | -23.2 | . | 0.1 | -38.2* | -5.4 | .
N#C[C@@H]1[C@@H](c2ccccc2C2=CCCCC2)[C@@H](CO)N1C(=O)CN1CCOCC1 | . | . | 30.3* | 0.8 | 1.2 | -3.7
CCCCOP(=O)(c1ccc(N(C)C)cc1)C(O)c1cc(OC)c(OC)c(OC)c1 (stereo not given) | 1.7 | -3.4 | 17.6 | -6.8 | -5.9 | -5.9
C[C@H](CO)N1C[C@H](C)[C@H](CN(C)S(=O)(=O)c2ccc(Cl)cc2)OCCCC[C@H](C)Oc2ccc(NC(=O)C3CCCCC3)cc2C1=O | -5.4[16.7 µM] | -1.7 | 17.0 | -1.3 | -2.4 | 3.2
CC(=O)N1CC2(C1)[C@H](c1ccccc1)[C@@H](CO)N2Cc1ccccc1 | . | . | 24.2* | 3.6 | 1.0 | 3.8
O=[N+]([O-])c1ccc2nc(NN=Cc3ccc(O)cc3)sc2c1 | -163.7 | 4.1 | -2.6 | -11.8* | . | -17.0
Cc1ccc(CNS(=O)(=O)c2ccc3c(c2)C(C)(C)C(=O)N3C)cc1 | -10.7 | 3.6 | ? | -5.4 | 1.3 | -3.4
Cc1ccc(-c2noc(CSc3nnc(Cc4ccccc4)n3-c3cccc(C)c3)n2)cc1 | . | 1.8 | -4.4 | -7.4 | . | -5.7
C[C@H](CO)N1C[C@H](C)[C@H](CN(C)C(=O)Nc2ccc3c(c2)OCO3)Oc2ccc(NC(=O)CCCCCC(=O)Nc3ccccc3N)cc2C1=O | . | . | 48.0* | -8.5 | . | -3.4
CN(C)C(=O)[C@@H]1[C@@H](CO)[C@@H]2Cn3c(ccc(C4=CCCCC4)c3=O)[C@@H]2N1CC1CC1 | . | -0.2 | -5.2 | -0.4 | . | -5.2
CN(C)CCCNC(=O)[C@H]1[C@H](CO)[C@H]2Cn3c(ccc(C4=CCCC4)c3=O)[C@H]2N1CCC(F)(F)F | 57.0*[16.7 µM] | -0.3 | -1.2 | 3.8 | . | .
Cc1cccc(-c2ccc([C@H]3[C@H]4CN(C(=O)c5ccncc5)CCCCN4[C@H]3CO)cc2)c1 | . | 0.0 | 21.9* | 5.4 | . | 0.7
O=C(CC1CC1)N[C@H]1C[C@@H]2O[C@H](CO)CC[C@@H]2O[C@@H]1CCc1ccc(C#Cc2ccccc2)cc1 | . | . | 28.2* | . | . | -7.4
